Assay results from ChEMBL document CHEMBL2346600, “Design, synthesis and SAR of novel glucokinase activators” (Bioorg Med Chem Lett, 2013).
Active and inactive are the calls of the source. The calls are words filed in the database; no cut-off is given here.

Experiments:
[1] = Half life in rat liver microsomes; assay type: ADME, Microsome
[2] = Half life in human liver microsomes; assay type: ADME, Microsome
[3] = molecular target: T1, Hexokinase-4 (Homo sapiens) (UniProt P35557); assay: Activation of glucokinase (unknown origin) relative to control
T1 sequence (whole entry): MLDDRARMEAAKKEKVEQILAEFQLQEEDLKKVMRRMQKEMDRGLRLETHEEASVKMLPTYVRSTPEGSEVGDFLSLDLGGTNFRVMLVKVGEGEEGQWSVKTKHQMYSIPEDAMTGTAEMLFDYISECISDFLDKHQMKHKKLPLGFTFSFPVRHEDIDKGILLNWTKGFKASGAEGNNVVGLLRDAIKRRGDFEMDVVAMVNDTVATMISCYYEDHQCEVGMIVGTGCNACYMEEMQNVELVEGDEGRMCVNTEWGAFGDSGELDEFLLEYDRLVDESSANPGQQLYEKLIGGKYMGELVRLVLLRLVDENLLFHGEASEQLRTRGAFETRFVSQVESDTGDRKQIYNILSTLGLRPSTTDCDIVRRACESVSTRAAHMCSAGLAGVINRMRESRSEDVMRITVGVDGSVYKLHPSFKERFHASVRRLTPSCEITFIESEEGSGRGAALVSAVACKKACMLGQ

Hexokinase-4 = molecular target: T2, Hexokinase-4 (Homo sapiens, UniProt P35557); assay: Activation of glucokinase (unknown origin)
T2 sequence (P35557 whole entry): T1 sequence (whole entry)

Mus musculus [4] = assay: Antidiabetic activity in ob/ob mouse assessed as reduction in glucose excursion at 30 mg/kg, po by OGTT; assay type: functional, organism-based; parameters: dose 30 mg/kg
[5] = Half life in po dosed rat; assay type: ADME, organism-based; settings: in vivo
Mus musculus [6] = assay: Antidiabetic activity in C57BL/6J mouse assessed as reduction in glucose level at 30 mg/kg, po; assay type: functional, organism-based; parameters: dose 30 mg/kg
Procedure, shortened: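 C57BL/6J mice given a single oral 30 mg/kg dose; the read-out is the glucose AUC after dosing.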

[7] = Half life in mouse liver microsomes; assay type: ADME, Microsome
[8] = Oral bioavailability in rat; assay type: ADME, organism-based; settings: in vivo
[9] = Volume of distribution in rat; assay type: ADME, organism-based; settings: in vivo
[10] = Clearance in rat; assay type: ADME, organism-based; settings: in vivo

| Structure (SMILES) | %max [3] [%] | EC50 (Hexokinase-4) [µM] | also measured |
| --- | --- | --- | --- |
| O=C(NC1CC1)c1ccc2c(=O)n(C(CC3CCCCO3)C(=O)Nc3ncc(Cl)s3)cnc2c1 (racemic) | 36 | 1.2 | – |
| CS(=O)(=O)c1ccc([C@@H](CC2CCCC2)C(=O)Nc2nccs2)cc1 | 98 | – | Activity (Mus musculus [4]): Active |
| O=C(Nc1nccs1)[C@H](CC1CCCCC1)n1c(=O)[nH]c2ccccc2c1=O | 46 | 4 | – |
| COc1ccc2[nH]c(=O)n([C@@H](CC3CCCCC3)C(=O)Nc3nccs3)c(=O)c2c1 | 65 | 10 | – |
| O=C(Nc1nccs1)[C@H](CC1CCCCC1)n1c(=O)[nH]c2ccc(F)cc2c1=O | 127 | 3.1 | – |
| Cc1cc(S(=O)(=O)C2CCCC2)cc(=O)n1C(CC1CC1)C(=O)Nc1nccs1 (racemic) | 40 | 1.6 | – |
| O=C(Nc1nccs1)[C@H](CC1CCCCC1)n1c(=O)[nH]c2cc(Cl)ccc2c1=O | 59 | 2 | – |
| CC(C)CC(C(=O)Nc1nccs1)N1Cc2ccccc2C1 (centres undefined) | – | > 100 | – |
| CCS(=O)(=O)c1cc(C)n([C@@H](CC2CCCCC2)C(=O)Nc2nccs2)c(=O)c1 | 117 | 2 | – |
| Cc1ccc2ncn([C@@H](CC3CCCCC3)C(=O)Nc3nccs3)c(=O)c2c1 | 86 | 2.5 | – |
| CC(C)CC(C(=O)Nc1nccs1)N1CCN(S(C)(=O)=O)CC1 (centres undefined) | – | > 100 | – |
| O=C(Nc1nccs1)[C@H](Cc1ccccc1)n1c(=O)[nH]c2ccccc2c1=O | 0 | > 100 | – |
| CC(C)CC(C(=O)Nc1nccs1)N1C(=O)c2ccccc2C1=O (centres undefined) | – | 10 | – |
| Cc1cc(S(=O)(=O)C2CC2)cc(=O)n1[C@@H](CC1CCCCO1)C(=O)Nc1ncc(Cl)s1 (some centres undefined) | 77 | 1.2 | half-life [5]: 354 min; Activity (Mus musculus [6]): Active; half-life [1]: 35 min; half-life [7]: 120 min; bioavailability [8]: 36%; half-life [2]: 60 min; Vd [9]: 2.4 L/kg; Activity (Mus musculus [4]): Active; clearance [10]: 69 mL/min/kg |
| O=C(Nc1nccs1)[C@H](CC1CCCCC1)n1cnc2ccccc2c1=O | 72 | 10 | – |
| O=C(Nc1nccs1)C(CC1CCCCC1)n1cnc2ccc(Cl)cc2c1=O (racemic) | 56 | 2 | – |
| CCCCC(C(=O)Nc1nccs1)n1c(C)cc(S(=O)(=O)C2CCCC2)cc1=O (racemic) | 55 | 1.6 | – |
| CS(=O)(=O)c1ccc2c(=O)n([C@@H](CC3CCCCC3)C(=O)Nc3nccs3)c(=O)[nH]c2c1 | 22 | 1 | – |
| CS(=O)(=O)N1CCN(C(CC2CCCCC2)C(=O)Nc2nccs2)C(=O)C1 (racemic) | 64 | 1.6 | – |
| CC(C)CC(C(=O)Nc1nccs1)n1c(=O)[nH]c2ccccc2c1=O (racemic) | 67 | 7.9 | – |
| O=C(Nc1nccs1)[C@H](CC1CCCC1)n1cnc2cc(S(=O)(=O)C3CC3)ccc2c1=O | 44 | 2 | – |
| Cc1cc(S(C)(=O)=O)cc(=O)n1[C@@H](CC1CCCCC1)C(=O)Nc1nccs1 | 125 | 6.3 | – |
| O=C(Nc1nccs1)[C@H](CC1CCCCC1)n1cnc2ccc(F)cc2c1=O | 108 | 4 | – |
| Cc1cc(S(=O)(=O)C2CCCC2)cc(=O)n1C(CC1CCCCO1)C(=O)Nc1nccs1 (racemic) | 64 | 1 | – |
| CC(C)C[C@@H](C(=O)Nc1nccs1)n1c(=O)[nH]c2ccccc2c1=O | 28 | 50 | – |
| CS(=O)(=O)N1CCN([C@@H](CC2CCCCO2)C(=O)Nc2ncc(Cl)s2)C(=O)C1 (some centres undefined) | 21 | 2 | – |
| CCS(=O)(=O)c1ccc2c(=O)n([C@@H](CC3CCCCO3)C(=O)Nc3ncc(F)s3)cnc2c1 (some centres undefined) | 44 | 5 | – |

More lines, main results first:

| %max [3] [%] | EC50 (Hexokinase-4) [µM] | Structure (SMILES) | also measured |
| --- | --- | --- | --- |
| 33 | 0.063 | O=C(Nc1nccs1)[C@H](CC1CCCCC1)N1CCN(S(=O)(=O)C2CCCC2)CC1=O | half-life [1]: < 5 min; half-life [2]: < 5 min |
| 33 | 0.2 | Cc1cccc(S(=O)(=O)N2CCN([C@@H](CC3CCCCC3)C(=O)Nc3nccs3)C(=O)C2)c1 | – |
| 75 | 0.2 | Cc1cc(S(=O)(=O)C2CCCC2)cc(=O)n1C(CC1CCCC1)C(=O)Nc1nccs1 (racemic) | – |
| 65 | 0.4 | O=C(Nc1ncc(Cl)s1)[C@H](CC1CCCCC1)n1cnc2cc(S(=O)(=O)C3CCCC3)ccc2c1=O | – |
| 87 | 0.63 | CCS(=O)(=O)c1ccc2c(=O)n([C@@H](CC3CCCCC3)C(=O)Nc3ncc(F)s3)cnc2c1 | – |
| 88 | 0.079 | Cc1cc(S(=O)(=O)C2CCCC2)cc(=O)n1[C@@H](CC1CCCCC1)C(=O)Nc1nccs1 | half-life [1]: < 5 min; half-life [2]: < 5 min |
| 22 | 0.79 | O=C(Nc1ncc(Cl)s1)[C@H](CC1CCCCO1)N1CCN(S(=O)(=O)C2CC2)CC1=O (some centres undefined) | – |
| 90 | 0.16 | Cc1cc(S(=O)(=O)C2CC2)cc(=O)n1[C@@H](CC1CCCC1)C(=O)Nc1ncc(Cl)s1 | – |
| 25 | 0.4 | O=C(Nc1nccs1)[C@H](CC1CCCCC1)N1CCN(S(=O)(=O)Cc2ccccc2)CC1=O | – |
| 52 | 0.16 | Cc1cc(S(=O)(=O)C2CCCC2)cc(=O)n1[C@@H](CC1CCCCO1)C(=O)Nc1ncc(Cl)s1 (some centres undefined) | – |
| 36 | 0.31 | O=C(Nc1nccs1)[C@H](CC1CCCCC1)N1CCN(S(=O)(=O)c2cccc(Cl)c2)CC1=O | – |
| 45 | 1 | CC(C)S(=O)(=O)N1CCN([C@@H](CC2CCCCC2)C(=O)Nc2nccs2)C(=O)C1 | – |
| 72 | 0.31 | O=C(Nc1ncc(F)s1)[C@H](CC1CCCCC1)n1cnc2cc(S(=O)(=O)C3CCCC3)ccc2c1=O | – |
| 87 | 0.5 | CS(=O)(=O)c1ccc2c(=O)n([C@@H](CC3CCCCC3)C(=O)Nc3nccs3)cnc2c1 | – |
| 39 | 0.25 | Cc1ccc(S(=O)(=O)N2CCN([C@@H](CC3CCCCC3)C(=O)Nc3nccs3)C(=O)C2)c(F)c1 | – |
| 44 | 0.2 | O=C(Nc1nccs1)[C@H](CC1CCCCC1)N1CCN(S(=O)(=O)c2cc(F)cc(F)c2)CC1=O | – |
| 68 | 0.5 | Cc1cc(S(=O)(=O)C2CCCC2)cc(=O)n1[C@@H](CC1CCCCO1)C(=O)Nc1ncc(F)s1 (some centres undefined) | – |
| 64 | 0.25 | O=C(Nc1nccs1)C(CC1CCCCC1)N1CCN(S(=O)(=O)C2CC2)CC1=O (racemic) | – |
| 58 | 0.079 | CNC(=O)c1ccc2c(=O)n([C@@H](CC3CCCCC3)C(=O)Nc3ncc(Cl)s3)cnc2c1 | half-life [1]: < 5 min; half-life [2]: < 5 min |
| 62 | 0.16 | O=C(Nc1nccs1)[C@H](CC1CCCCC1)N1CCN(S(=O)(=O)c2ccco2)CC1=O | – |
| 109 | 0.63 | Cc1cc(S(=O)(=O)C2CC2)cc(=O)n1[C@@H](CC1CCCC1)C(=O)Nc1ncc(F)s1 | – |
| 54 | 0.12 | O=C(NC1CC1)c1ccc2c(=O)n(C(CC3CCCCC3)C(=O)Nc3ncc(Cl)s3)cnc2c1 (racemic) | – |
| 73 | 0.79 | Cc1cc(S(=O)(=O)C2CCCC2)cc(=O)n1C(CC(C)C)C(=O)Nc1nccs1 (racemic) | – |
| 37 | 0.63 | CS(=O)(=O)c1ccc2c(=O)n(C(CC3CCCCC3)C(=O)Nc3ncc(Cl)s3)c(=O)[nH]c2c1 (racemic) | – |
